Measured values published in ChEMBL document CHEMBL4706642, “Discovery of a Potent Dual Inhibitor of Acetylcholinesterase and Butyrylcholinesterase with Antioxidant Activity that Alleviates Alzheimer-like Pathology in Old APP/PS1 Mice” (J Med Chem, 2021).
Calls of active or inactive are those of the source.

Assays:
Mus musculus [1] = assay: Cognitive enhancing effect in 6 months young APP/PS1 double mutant-transgenic mouse model assessed as effect on time spent on moving along the field at 2 mg/kg, ip administered thrice a week for 4 weeks by LOF test; format: functional, organism-based
Procedure, shortened: (§1)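 Open-field locomotor test in male APP/PS1 mice after 2 mg/kg i.p. in saline (or vehicle), three times per week for 4 weeks. Read-outs were time spent moving and number of crossings of the central area of a transparent cage. Mean ± SEM, n = 7 per group; one-way ANOVA with Bonferroni post hoc.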

Mus musculus [2] = assay: Memory enhancement effect in 6 months young APP/PS1 double mutant-transgenic mouse model at 2 mg/kg, ip administered thrice a week for 4 weeks by memory flexibility text; format: functional, organism-based
Procedure, shortened: (§2)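 Memory flexibility test in male APP/PS1 mice treated i.p. with 2 mg/kg in saline (or vehicle), three times weekly for 4 weeks. The number of trials to reach criterion was counted on each testing day over 4 days. Mean ± SEM, n = 7 per group; one-way ANOVA with Bonferroni post hoc.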

Mus musculus [3] = assay: (§3) Antialzheimer activity in 6 months young APP/PS1 double mutant-transgenic mouse model assessed as postsynaptic potential in CA3 region of hippocampus at 2 mg/kg, ip administered thrice a week for 4 weeks followed by stimulation with 1 to 10 uA EPSP by fluorescence microscopy based electrophysiology method (reference value: 0.269 +/- 0.072 mV/ms); format: functional
Procedure, shortened: (§4)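 Hippocampal slices from male APP/PS1 mice given 2 mg/kg i.p. in saline (or saline alone), three times per week for 4 weeks. Input–output curves were built from evoked fEPSP slopes and fiber volley amplitudes, with values taken at the maximum current intensity. Mean ± SEM of 9 slices from 3 mice per group; two-way ANOVA with Bonferroni post hoc.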

Mus musculus [4] = assay: Cognitive enhancing effect in 6 months young APP/PS1 double mutant-transgenic mouse model assessed as effect on number of times animal crossing central area in transparent cage at 2 mg/kg, ip administered thrice a week for 4 weeks by LOF test; format: functional, organism-based; procedure, shortened: as §1
[5] = Drug distribution in wild type C57BL6 mouse liver at 2 mg/kg, ip thrice a week for 2 weeks observed after 4 hrs post last dose by HPLC/MS/MS analysis; format: ADME, organism-based; details: in vivo, 336 h
Mus musculus [6] = assay: Antialzheimer activity in 11 months old APP/PS1 double mutant-transgenic mouse model assessed as time interval at which EPSP-evoked calcium-dependent vesicle release in CA3 region of hippocampus causing short-term plasticity at 2 mg/kg, ip administered thrice a week for 4 weeks measured at 10 ms interval by fluorescence microscopy based electrophysiology method (reference value: 2.05 +/- 0.2 ms); format: functional
Procedure, shortened: (§5)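 Paired-pulse facilitation in hippocampal slices from male APP/PS1 mice dosed i.p. with 2 mg/kg in saline (or vehicle), three times per week for 4 weeks. Two EPSPs were evoked at intervals of 10–200 ms, and the index is the R2/R1 fEPSP slope ratio. Mean ± SEM of 9 slices from 3 mice per group; two-way ANOVA with Bonferroni post hoc.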

Mus musculus [7] = assay: Antialzheimer activity in 6 months young APP/PS1 double mutant-transgenic mouse model assessed as amyloid beta42 levels in hippocampus at 2 mg/kg, ip administered thrice a week for 4 weeks by ELISA; format: functional, organism-based
Procedure, shortened: (§6)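 Male APP/PS1 mice received 2 mg/kg i.p. in saline (or vehicle), three times weekly for 4 weeks. After the behavioral tests, hippocampus was collected and Aβ40 and Aβ42 were measured with a specific ELISA kit. Mean ± SEM, n = 7 mice per group; one-way ANOVA with Bonferroni post hoc.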

[8] = Antioxidant activity assessed as DPPH radical scavenging activity incubated for 30 mins under dark condition by UV-Vis spectrophotometric analysis; format: functional
Mus musculus [9] = assay: (§7) Antialzheimer activity in 6 months young APP/PS1 double mutant-transgenic mouse model assessed as theta burst induced-long term potentiation in CA3 region of hippocampus at 2 mg/kg, ip administered thrice a week for 4 weeks by fluorescence microscopy based electrophysiology method (reference value: 134.1 +/- 13.1 %); format: functional
Mus musculus [10] = assay: Antiinflammatory activity in 6 months young APP/PS1 double mutant-transgenic mouse model assessed as reduction in GFAP level in hippocampus at 2 mg/kg, ip administered thrice a week for 4 weeks by Hoechst staining based immunofluorescence analysis; format: functional, organism-based
Procedure, shortened: (§8)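 Hippocampal GFAP immunofluorescence with Hoechst nuclear counterstain in male APP/PS1 mice after 2 mg/kg i.p. in saline (or vehicle), three times per week for 4 weeks. Mean ± SEM, n = 4 mice per group; one-way ANOVA with Bonferroni post hoc.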

Acetylcholinesterase = Acetylcholinesterase (Homo sapiens, UniProt P22303); assay: Inhibition of recombinant human AChE using acetylthiocholineiodide as substrate preincubated for 20 mins followed by substrate addition by Ellman's method
Procedure, shortened: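 Enzyme was 0.02 U/mL human recombinant AChE or human serum BChE. Non-enzymatic hydrolysis was corrected. IC50 came from a % inhibition vs log[I] regression. Selectivity = IC50 hBChE/IC50 hAChE. Mean ± SEM of ≥2 experiments, each in duplicate/triplicate.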

Mus musculus [11] = assay: Antiinflammatory activity in 11 months old APP/PS1 double mutant-transgenic mouse model assessed as reduction in GFAP level in hippocampus at 2 mg/kg, ip administered thrice a week for 4 weeks by Hoechst staining based immunofluorescence analysis; format: functional, organism-based; procedure, shortened: as §8
Mus musculus [12] = assay: as §3, with “11” for “6”, “old” for “young”, “fiber volley amplitude” for “postsynaptic potential”, “0.826” for “0.269”, “0.169” for “0.072”; format: functional; procedure, shortened: as §4
Mus musculus [13] = assay: Memory enhancement effect in 11 months old APP/PS1 double mutant-transgenic mouse model assessed as number of trials required to reach criterion at 2 mg/kg, ip administered thrice a week for 4 weeks measured on trail day 1 by memory flexibility text; format: functional; procedure, shortened: as §2
Mus musculus [14] = assay: as §7, with “time interval between two EPSPs” for “theta burst induced-long term potentiation”, “weeks at 10 ms stimulus interval” for “weeks”, “3.18” for “134.1”, “0.8 ms)” for “13.1 %)”; format: functional; procedure, shortened: as §5
Mus musculus [15] = assay: Memory enhancement effect in 11 months old APP/PS1 double mutant-transgenic mouse model assessed as number of trials required to reach criterion at 2 mg/kg, ip administered thrice a week for 4 weeks measured after 4 days by memory flexibility text; format: functional; procedure, shortened: as §2
Mus musculus [16] = assay: as §7, with “11” for “6”, “old” for “young”, “83.9” for “134.1”, “21.1” for “13.1”; format: functional
[17] = Permeability of the compound in PBS/EtOH buffer (70:30) by PAMPA-BBB assay; format: ADME; details: read-out: permeability
Procedure, shortened: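 PAMPA-BBB permeability, reported as Pe in 10⁻⁶ cm s⁻¹, with CNS+ defined as Pe > 5.1. Mean ± SD of three experiments, each in triplicate.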

Mus musculus [18] = assay: Neuroprotective activity in 6 months young APP/PS1 double mutant-transgenic mouse model assessed as decrease in 4-hydroxy-2-nonenal levels in hippocampus at 2 mg/kg, ip administered thrice a week for 4 weeks by Hoechst staining based immunofluorescence analysis; format: functional, organism-based
Procedure, shortened: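 Hippocampal 4-hydroxy-2-nonenal was assessed by immunofluorescence with Hoechst counterstain in male APP/PS1 mice given 2 mg/kg i.p. in saline (or vehicle), three times weekly for 4 weeks. Mean ± SEM, n = 4 mice per group; one-way ANOVA with Bonferroni post hoc.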

Mus musculus [19] = assay: Antialzheimer activity in 6 months young APP/PS1 double mutant-transgenic mouse model assessed as amyloid beta40 levels in hippocampus at 2 mg/kg, ip administered thrice a week for 4 weeks by ELISA; format: functional, organism-based; procedure, shortened: as §6
Mus musculus [20] = assay: as §3, with “11” for “6”, “old” for “young”, “0.293” for “0.269”, “0.105” for “0.072”; format: functional; procedure, shortened: as §4

Chain of Acetylcholinesterase (P22303 whole entry): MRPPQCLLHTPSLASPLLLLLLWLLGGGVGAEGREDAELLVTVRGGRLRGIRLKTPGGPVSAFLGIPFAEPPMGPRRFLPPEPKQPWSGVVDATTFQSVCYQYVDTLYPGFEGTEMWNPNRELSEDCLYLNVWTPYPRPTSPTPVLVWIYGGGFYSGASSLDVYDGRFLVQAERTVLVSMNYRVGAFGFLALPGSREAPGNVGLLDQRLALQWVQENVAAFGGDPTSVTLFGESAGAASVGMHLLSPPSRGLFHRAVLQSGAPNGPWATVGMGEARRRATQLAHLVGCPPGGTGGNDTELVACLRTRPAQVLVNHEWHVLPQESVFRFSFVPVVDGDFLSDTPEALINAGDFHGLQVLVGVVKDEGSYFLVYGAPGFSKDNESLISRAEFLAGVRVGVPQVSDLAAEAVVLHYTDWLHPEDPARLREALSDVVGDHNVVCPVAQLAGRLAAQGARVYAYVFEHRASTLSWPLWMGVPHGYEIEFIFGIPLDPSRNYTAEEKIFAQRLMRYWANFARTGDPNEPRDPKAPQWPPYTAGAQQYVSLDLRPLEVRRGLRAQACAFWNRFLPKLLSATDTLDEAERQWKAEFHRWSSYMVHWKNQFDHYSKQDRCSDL

COc1cc(CNC(=O)Cc2cn(CCCCC3=CC4Cc5nc6cc(Cl)ccc6c(N)c5C(C3)C4)nn2)ccc1O (configuration not stated)
Activity (Mus musculus [1]): inactive | Activity (Mus musculus [2]): inactive | Activity (Mus musculus [3]): 0.296 mV/ms | Activity (Mus musculus [4]): inactive | Drug uptake [5]: Active | Time (Mus musculus [6]): 1.96 ms | Activity (Mus musculus [7]): inactive | IC50 [8]: 92 µM | Activity (Mus musculus [9]): 397.3% | Activity (Mus musculus [10]): inactive | IC50 (Acetylcholinesterase): 0.00106 µM | Activity (Mus musculus [11]): Active | Activity (Mus musculus [12]): 1.039 mV | Activity (Mus musculus [13]): 13 | Time (Mus musculus [14]): 1.93 ms | Activity (Mus musculus [15]): 7 | Activity (Mus musculus [16]): 111% | Papp [17]: 8.8 ×10⁻⁶ cm/s | Activity (Mus musculus [18]): inactive | Activity (Mus musculus [19]): inactive | Activity (Mus musculus [20]): 0.652 mV/ms

COc1cc(CNC(=O)CCCCCCNc2c3c(nc4cc(Cl)ccc24)CC2C=C(C)CC3C2)ccc1O (configuration not stated)
Activity (Mus musculus [1]): inactive | Activity (Mus musculus [2]): inactive | Activity (Mus musculus [3]): 0.262 mV/ms | Activity (Mus musculus [4]): inactive | Drug uptake [5]: Active | Time (Mus musculus [6]): 2.32 ms | Activity (Mus musculus [7]): inactive | IC50 [8]: 55.4 µM | Activity (Mus musculus [9]): 275.6% | Activity (Mus musculus [10]): Active | IC50 (Acetylcholinesterase): 0.00077 µM | Activity (Mus musculus [11]): Active | Activity (Mus musculus [12]): 0.808 mV | Activity (Mus musculus [13]): 14 | Time (Mus musculus [14]): 3.44 ms | Activity (Mus musculus [15]): 13 | Activity (Mus musculus [16]): 124.3% | Papp [17]: 17.2 ×10⁻⁶ cm/s | Activity (Mus musculus [18]): inactive | Activity (Mus musculus [19]): inactive | Activity (Mus musculus [20]): 0.545 mV/ms
